Reference: ChEMBL document CHEMBL1139421, “Synthesis and elastase-inhibiting activity of 2-pyridinyl-isothiazol-3(2H)-one 1,1-dioxides” (Bioorg Med Chem, 2008)

Tests used:
[1] = target: Angiotensin-converting enzyme (Homo sapiens, UniProt P12821); test: Inhibition of human ACE
In short: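 Human ACE at 86.8 ng/ml final, 37 °C, in 50 mM Tris-HCl, 300 mM NaCl, pH 7.5. Enzyme was preincubated 10 min at 37 °C after dilution. FA-Phe-Gly-Gly at 3 mM final, with 3% DMSO. Absorbance decrease read at 352 nm over 20 min. IC50 from linear steady-state turnover.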

[2] = target: Bile salt-activated lipase (Bos taurus) (UniProt P30122); test: Inhibition of cholesterol esterase
Chain of Bile salt-activated lipase (Bos taurus) (P30122 whole entry, looked up): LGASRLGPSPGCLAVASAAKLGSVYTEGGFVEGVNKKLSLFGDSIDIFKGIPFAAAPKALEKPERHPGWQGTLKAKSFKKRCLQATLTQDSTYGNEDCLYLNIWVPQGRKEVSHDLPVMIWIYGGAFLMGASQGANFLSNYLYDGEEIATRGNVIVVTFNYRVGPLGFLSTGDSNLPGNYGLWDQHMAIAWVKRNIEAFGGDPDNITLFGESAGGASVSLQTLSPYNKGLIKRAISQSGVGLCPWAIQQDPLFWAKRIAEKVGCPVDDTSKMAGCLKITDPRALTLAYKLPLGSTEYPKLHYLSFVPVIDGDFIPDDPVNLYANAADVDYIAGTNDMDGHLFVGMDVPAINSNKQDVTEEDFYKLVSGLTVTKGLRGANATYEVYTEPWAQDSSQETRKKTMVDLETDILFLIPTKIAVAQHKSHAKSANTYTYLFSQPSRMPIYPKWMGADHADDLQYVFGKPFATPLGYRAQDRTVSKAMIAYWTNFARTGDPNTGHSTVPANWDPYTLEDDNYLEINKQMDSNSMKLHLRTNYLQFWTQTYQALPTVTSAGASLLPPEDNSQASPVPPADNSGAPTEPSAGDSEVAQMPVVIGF

Procathepsin L = Procathepsin L (Homo sapiens, UniProt P07711); test: Inhibition of human cathepsin L
Chain of Procathepsin L (P07711 whole entry): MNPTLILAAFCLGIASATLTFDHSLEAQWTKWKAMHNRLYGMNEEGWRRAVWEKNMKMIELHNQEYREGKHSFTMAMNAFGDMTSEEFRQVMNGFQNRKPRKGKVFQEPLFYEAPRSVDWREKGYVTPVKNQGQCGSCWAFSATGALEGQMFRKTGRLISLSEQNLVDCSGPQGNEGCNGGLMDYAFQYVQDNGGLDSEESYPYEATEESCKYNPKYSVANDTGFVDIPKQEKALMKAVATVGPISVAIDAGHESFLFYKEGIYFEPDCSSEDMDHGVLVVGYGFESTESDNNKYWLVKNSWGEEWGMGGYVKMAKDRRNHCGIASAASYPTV
In short: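 Human cathepsin L at 4 ng/ml final, 37 °C, in 100 mM sodium phosphate pH 6.0, 100 mM NaCl, 5 mM EDTA, 0.01% Brij 35. Enzyme was activated 30 min at 37 °C with 5 mM DTT. Z-Phe-Arg-pNA at 100 µM final, with 3% DMSO; read at 405 nm over 10 min, with linear regression of progress curves.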

Acetylcholinesterase = Acetylcholinesterase (Homo sapiens, UniProt P22303); test: Inhibition of acetylcholinesterase
Chain of Acetylcholinesterase (P22303 whole entry): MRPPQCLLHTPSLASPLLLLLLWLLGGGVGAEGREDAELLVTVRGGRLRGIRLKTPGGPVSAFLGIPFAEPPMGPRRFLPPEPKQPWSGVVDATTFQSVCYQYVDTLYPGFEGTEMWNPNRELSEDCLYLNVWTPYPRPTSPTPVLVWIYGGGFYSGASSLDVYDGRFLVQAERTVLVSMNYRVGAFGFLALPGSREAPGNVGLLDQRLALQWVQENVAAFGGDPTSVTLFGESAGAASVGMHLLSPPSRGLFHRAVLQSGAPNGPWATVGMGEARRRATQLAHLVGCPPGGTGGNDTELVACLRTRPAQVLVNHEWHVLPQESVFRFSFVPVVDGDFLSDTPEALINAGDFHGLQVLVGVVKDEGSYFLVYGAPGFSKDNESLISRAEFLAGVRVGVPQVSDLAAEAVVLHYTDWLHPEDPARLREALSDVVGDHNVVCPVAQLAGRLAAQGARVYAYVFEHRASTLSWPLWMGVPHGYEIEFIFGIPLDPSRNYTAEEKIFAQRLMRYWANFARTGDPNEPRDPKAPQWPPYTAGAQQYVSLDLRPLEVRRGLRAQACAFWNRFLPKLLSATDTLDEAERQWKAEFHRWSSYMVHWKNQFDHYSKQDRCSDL
In short: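 Acetylcholinesterase in 100 mM sodium phosphate, 100 mM NaCl, pH 7.3. Enzyme, DTNB and test compound (acetonitrile stocks, added acetonitrile) preincubated 15 min at 25 °C. Reaction started with acetylthiocholine; DTNB final 350 µM. Read at 412 nm, 25 °C. Progress curves followed 5 min and fitted by linear regression; IC50 derived from rates with and without inhibitor.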

Cathepsin G = target: T1, Cathepsin G (Homo sapiens, UniProt P08311); test: Inhibition of human cathepsin G
T1 sequence (P08311 whole entry): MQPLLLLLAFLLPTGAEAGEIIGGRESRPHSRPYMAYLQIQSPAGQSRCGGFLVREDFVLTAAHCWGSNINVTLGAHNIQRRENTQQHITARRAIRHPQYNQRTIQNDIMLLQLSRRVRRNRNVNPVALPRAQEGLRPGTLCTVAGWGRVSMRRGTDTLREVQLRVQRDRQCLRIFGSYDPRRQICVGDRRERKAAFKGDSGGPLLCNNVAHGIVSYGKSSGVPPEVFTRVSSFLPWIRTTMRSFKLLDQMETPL
In short: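 Human cathepsin G at 2.5 mU/ml final, 25 °C, in 20 mM Tris-HCl, 150 mM NaCl, pH 8.4. Suc-Ala-Ala-Pro-Phe-pNA at 500 µM final, with 1.5% DMSO; started with enzyme. Read at 405 nm over 10 min. IC50 from linear steady-state rate, duplicate determinations at 12.5 µM inhibitor, IC50 = [I]/(v0/v − 1).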

Neutrophil elastase = target: T2, Neutrophil elastase (Homo sapiens, UniProt P08246); test: Inhibition of human leukocyte elastase
T2 sequence (P08246 whole entry): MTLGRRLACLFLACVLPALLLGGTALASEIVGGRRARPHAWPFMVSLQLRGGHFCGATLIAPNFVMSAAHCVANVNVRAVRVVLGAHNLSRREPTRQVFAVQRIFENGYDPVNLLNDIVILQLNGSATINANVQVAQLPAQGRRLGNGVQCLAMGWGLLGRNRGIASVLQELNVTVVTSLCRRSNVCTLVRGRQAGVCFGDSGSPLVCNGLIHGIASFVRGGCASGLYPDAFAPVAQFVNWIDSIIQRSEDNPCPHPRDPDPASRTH
In short: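 Human leukocyte elastase at 50 ng/ml final, 25 °C, in 50 mM sodium phosphate, 500 mM NaCl, pH 7.8. MeOSuc-Ala-Ala-Pro-Val-pNA at 100 µM final (1.9 Km), with 3.5% DMSO; started with enzyme. Read at 405 nm over 10 min. IC50 from linear steady-state rates: duplicate determinations at 25 and 50 µM, or five concentrations fitted nonlinearly.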

[3] = Inhibition of bovine trypsin; set-up: species or system Bos taurus
In short: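 Bovine pancreatic trypsin at 12.5 ng/ml final, 25 °C, in 20 mM Tris-HCl, 150 mM NaCl, pH 8.4. Substrate Suc-Ala-Ala-Pro-Arg-pNA at 200 µM final, with 6% DMSO. Started with enzyme; release of pNA read at 405 nm over 10 min. IC50 taken from linear steady-state turnover, duplicate determinations at inhibitor 25 and 50 µM.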

Chain of Angiotensin-converting enzyme (P12821 whole entry): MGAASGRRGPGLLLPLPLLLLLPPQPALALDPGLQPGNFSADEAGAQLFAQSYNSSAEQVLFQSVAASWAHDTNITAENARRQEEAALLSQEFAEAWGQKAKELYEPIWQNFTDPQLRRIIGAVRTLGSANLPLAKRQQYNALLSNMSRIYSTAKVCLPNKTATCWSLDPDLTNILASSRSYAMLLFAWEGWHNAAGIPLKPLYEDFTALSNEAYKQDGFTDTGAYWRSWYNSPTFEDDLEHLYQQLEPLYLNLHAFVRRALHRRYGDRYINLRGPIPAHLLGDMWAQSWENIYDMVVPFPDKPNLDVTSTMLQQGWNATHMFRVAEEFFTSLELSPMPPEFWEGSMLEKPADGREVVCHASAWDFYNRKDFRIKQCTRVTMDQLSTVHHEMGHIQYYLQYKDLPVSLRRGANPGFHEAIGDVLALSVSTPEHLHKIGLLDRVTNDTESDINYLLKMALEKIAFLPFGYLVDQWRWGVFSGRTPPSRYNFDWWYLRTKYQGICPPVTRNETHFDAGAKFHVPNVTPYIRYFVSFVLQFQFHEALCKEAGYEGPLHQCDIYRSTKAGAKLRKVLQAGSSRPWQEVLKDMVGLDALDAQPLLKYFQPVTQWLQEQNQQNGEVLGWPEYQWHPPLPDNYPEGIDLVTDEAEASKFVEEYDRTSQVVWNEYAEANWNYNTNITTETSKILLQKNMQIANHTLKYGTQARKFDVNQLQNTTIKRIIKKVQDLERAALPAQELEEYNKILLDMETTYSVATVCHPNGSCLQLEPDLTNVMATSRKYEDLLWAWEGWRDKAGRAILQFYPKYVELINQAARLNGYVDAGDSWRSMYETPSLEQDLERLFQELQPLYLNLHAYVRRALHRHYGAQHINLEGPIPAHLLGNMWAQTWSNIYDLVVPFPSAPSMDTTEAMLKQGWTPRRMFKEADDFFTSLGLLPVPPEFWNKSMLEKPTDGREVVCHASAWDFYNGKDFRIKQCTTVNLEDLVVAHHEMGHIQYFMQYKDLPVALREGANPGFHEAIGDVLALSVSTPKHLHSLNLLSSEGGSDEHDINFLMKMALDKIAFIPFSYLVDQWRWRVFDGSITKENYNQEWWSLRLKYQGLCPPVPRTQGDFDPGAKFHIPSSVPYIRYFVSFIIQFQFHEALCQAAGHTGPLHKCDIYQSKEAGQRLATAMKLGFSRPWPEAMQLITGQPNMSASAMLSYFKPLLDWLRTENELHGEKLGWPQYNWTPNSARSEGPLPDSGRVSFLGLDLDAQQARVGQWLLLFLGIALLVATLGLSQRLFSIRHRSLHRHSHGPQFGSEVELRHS

SMILES | IC50 [1] [µM] | IC50 [2] [µM] | IC50 (Procathepsin L) [µM] | IC50 (Acetylcholinesterase) [µM] | IC50 (Cathepsin G) [µM] | IC50 (Neutrophil elastase) [µM] | IC50 [3] [µM] | Ki (Neutrophil elastase) [µM]
O=C1C2=C(CCCC2)S(=O)(=O)N1c1cccc(Br)n1 | > 100 | > 100 | > 100 | > 100 | > 100 | > 100 | > 100 | 
O=C1C2=C(CCCC2)S(=O)(=O)N1c1ncc(F)cc1F | > 100 | > 100 | > 100 | > 100 | > 100 | > 100 | > 100 | 
O=C1C2=C(CCCC2)S(=O)(=O)N1c1c(F)c(F)nc(F)c1F | > 100 | > 100 | > 100 | > 100 | > 100 | 3.1 | > 100 | 
CC1=C(c2ccccc2)C(=O)N(c2c(F)c(F)nc(F)c2F)S1(=O)=O | > 100 | > 100 | > 100 | > 100 | > 100 | 33 | > 100 | 
O=C1C2=C(CCCC2)S(=O)(=O)N1c1c(F)c(F)c(F)c(F)c1F | > 100 | > 100 | > 100 | > 100 | > 100 | > 100 | > 100 | 
O=C1C2=C(CCCC2)S(=O)(=O)N1c1ccncc1.[O-][Cl+3]([O-])([O-])O | > 100 | > 100 | > 100 | > 100 | > 100 | > 100 | > 100 | 
CC1=C(C)S(=O)(=O)N(c2c(F)c(F)nc(F)c2F)C1=O | > 100 | > 100 | > 100 | > 100 | > 100 | > 100 | > 100 | 
O=C1C2=C(CCCC2)S(=O)(=O)N1c1cccc(Cl)n1 | > 100 | > 100 | > 100 | > 100 | > 100 | > 100 | > 100 | 
O=C1c2ccccc2S(=O)(=O)N1c1c(F)c(F)nc(F)c1F | > 100 | 11 | > 100 | > 100 | 3.7 | 0.081 | 7.5 | 0.028
